Active and inactive are the calls of the source. The calls are words filed in the database; no cut-off is given here.
How the values were obtained:
[1] = target: T1, Signal transducer and activator of transcription 5A (Homo sapiens) (UniProt P42229); test: Induction of STAT5 degradation in human SU-DHL-1 cells at 0.25 to 100 uM incubated for 14 hrs by Western blot analysis; assay type: cell-based; details: dose 0.25-100 µM
T1 sequence (whole entry): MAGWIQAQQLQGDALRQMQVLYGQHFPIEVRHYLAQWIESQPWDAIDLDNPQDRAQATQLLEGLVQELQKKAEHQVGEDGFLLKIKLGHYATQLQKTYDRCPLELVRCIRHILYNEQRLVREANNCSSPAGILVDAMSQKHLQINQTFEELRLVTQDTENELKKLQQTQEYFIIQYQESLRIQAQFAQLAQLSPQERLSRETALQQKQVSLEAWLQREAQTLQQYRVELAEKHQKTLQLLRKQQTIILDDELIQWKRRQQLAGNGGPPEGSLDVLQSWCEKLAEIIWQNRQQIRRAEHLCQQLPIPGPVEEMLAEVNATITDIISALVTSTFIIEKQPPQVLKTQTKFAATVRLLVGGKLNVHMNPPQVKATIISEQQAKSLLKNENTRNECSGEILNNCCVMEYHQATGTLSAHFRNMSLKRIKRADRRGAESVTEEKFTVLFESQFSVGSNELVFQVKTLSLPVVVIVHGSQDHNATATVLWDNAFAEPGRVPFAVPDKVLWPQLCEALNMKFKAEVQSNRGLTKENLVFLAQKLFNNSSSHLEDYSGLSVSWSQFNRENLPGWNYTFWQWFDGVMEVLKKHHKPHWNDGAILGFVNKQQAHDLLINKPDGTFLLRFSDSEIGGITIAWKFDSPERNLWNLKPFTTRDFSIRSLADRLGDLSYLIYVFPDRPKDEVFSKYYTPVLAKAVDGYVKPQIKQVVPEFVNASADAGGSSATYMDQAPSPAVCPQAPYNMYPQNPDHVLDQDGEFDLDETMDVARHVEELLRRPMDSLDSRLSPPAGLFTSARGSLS

[2] = target: Signal transducer and activator of transcription 3 (Homo sapiens, UniProt P40763); test: Induction of STAT3 degradation in human SU-DHL-1 cells at 0.25 to 100 uM incubated for 14 hrs by Western blot analysis; assay type: cell-based; details: dose 0.25-100 µM
Sequence of Signal transducer and activator of transcription 3 (P40763 whole entry): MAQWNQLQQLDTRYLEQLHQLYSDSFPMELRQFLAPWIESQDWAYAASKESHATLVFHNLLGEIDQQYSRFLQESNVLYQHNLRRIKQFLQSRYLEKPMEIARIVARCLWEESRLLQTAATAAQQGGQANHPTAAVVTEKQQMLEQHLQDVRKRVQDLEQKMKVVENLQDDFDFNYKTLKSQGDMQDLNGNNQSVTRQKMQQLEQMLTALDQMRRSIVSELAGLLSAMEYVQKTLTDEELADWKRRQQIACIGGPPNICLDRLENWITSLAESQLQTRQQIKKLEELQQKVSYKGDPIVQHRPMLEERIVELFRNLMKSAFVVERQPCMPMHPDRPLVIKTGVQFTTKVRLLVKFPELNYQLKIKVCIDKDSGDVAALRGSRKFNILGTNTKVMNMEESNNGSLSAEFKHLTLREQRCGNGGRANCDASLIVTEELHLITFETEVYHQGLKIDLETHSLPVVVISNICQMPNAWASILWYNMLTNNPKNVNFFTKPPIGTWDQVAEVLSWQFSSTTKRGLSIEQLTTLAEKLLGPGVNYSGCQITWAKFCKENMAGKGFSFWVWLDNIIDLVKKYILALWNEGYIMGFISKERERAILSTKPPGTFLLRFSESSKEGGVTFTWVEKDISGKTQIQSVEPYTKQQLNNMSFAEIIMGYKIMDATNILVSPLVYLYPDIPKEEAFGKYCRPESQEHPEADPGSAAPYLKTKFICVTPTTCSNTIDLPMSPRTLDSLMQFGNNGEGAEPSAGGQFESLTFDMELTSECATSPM

[3] = target: T1, Signal transducer and activator of transcription 5A (Homo sapiens); test: Induction of STAT5 degradation in human MOLM16 cells at 0.25 to 100 uM incubated for 4 hrs by Western blot analysis; assay type: cell-based; details: dose 0.25-100 µM
Procedure, shortened: (§1)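 Cells treated 4 h with compounds across 25 nM to 100 μM; STAT proteins detected by Western blot with GAPDH as loading control; STAT3 DC50 estimated by densitometry of STAT3 relative to GAPDH. Applies to MOLM-16 for all STATs, and to SU-DHL-1 and SUP-M2 for STAT3.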

[4] = target: T2, Signal transducer and activator of transcription 6 (Homo sapiens) (UniProt P42226); test: Induction of STAT6 degradation in human MOLM16 cells at 0.25 to 100 uM incubated for 4 hrs by Western blot analysis; assay type: cell-based; details: dose 0.25-100 µM; procedure, shortened: as §1
T2 sequence (whole entry): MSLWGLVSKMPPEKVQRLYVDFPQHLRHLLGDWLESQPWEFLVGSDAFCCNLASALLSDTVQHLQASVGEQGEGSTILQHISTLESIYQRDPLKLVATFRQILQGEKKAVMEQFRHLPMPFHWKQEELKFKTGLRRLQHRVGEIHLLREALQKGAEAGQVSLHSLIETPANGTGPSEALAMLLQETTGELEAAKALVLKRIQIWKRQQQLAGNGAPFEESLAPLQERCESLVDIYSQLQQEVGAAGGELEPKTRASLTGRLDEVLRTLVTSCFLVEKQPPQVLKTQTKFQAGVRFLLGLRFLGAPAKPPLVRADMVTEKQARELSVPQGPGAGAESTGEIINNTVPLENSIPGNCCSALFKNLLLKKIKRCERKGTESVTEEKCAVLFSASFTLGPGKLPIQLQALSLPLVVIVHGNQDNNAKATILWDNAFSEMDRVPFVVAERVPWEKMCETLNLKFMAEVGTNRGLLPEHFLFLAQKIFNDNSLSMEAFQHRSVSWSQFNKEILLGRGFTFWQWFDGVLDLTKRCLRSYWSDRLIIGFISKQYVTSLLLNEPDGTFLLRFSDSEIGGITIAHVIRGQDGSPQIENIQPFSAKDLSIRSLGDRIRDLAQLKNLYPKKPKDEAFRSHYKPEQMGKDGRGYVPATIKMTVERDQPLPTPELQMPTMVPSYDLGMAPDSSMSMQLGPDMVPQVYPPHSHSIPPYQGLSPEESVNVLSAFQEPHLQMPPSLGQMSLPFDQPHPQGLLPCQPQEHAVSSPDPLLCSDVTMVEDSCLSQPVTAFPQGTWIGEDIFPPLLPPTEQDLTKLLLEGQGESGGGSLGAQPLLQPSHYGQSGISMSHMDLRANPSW

[5] = target: T3, Signal transducer and activator of transcription 2 (Homo sapiens, UniProt P52630); test: Induction of STAT2 degradation in human SU-DHL-1 cells at 0.25 to 100 uM incubated for 14 hrs by Western blot analysis; assay type: cell-based; details: dose 0.25-100 µM
T3 sequence (P52630 whole entry): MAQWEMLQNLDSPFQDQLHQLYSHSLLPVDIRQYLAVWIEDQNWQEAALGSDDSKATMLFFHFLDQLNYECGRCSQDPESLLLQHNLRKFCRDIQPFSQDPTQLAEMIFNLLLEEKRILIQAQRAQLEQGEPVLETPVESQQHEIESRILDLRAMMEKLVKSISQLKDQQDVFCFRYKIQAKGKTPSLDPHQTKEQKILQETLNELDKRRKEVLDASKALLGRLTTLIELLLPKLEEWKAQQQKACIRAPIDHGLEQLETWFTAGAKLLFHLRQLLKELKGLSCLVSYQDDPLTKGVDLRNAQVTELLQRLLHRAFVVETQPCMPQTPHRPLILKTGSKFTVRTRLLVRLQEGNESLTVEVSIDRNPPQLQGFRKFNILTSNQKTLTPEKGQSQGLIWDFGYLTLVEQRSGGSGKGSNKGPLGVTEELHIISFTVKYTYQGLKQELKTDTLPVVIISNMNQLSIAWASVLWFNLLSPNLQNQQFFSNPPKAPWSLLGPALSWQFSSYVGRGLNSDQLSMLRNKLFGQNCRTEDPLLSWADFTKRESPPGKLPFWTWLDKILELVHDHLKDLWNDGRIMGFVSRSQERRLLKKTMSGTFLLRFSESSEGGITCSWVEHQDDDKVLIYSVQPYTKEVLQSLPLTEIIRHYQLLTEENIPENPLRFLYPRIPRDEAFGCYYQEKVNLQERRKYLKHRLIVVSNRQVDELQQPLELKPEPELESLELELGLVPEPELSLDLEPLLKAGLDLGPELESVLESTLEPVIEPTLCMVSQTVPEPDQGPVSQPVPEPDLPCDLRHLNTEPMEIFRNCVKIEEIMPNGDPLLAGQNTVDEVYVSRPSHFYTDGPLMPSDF
Procedure, shortened: (§2)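 SU-DHL-1 or SUP-M2 cells treated over 25 nM to 100 μM. STAT family proteins assessed by Western blot.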

[6] = Antiproliferative activity against human MOLM-16 cells assessed as cell growth inhibition incubated for 4 days by CellTiter-Glo asssay; assay type: functional, cell-based; details: MOLM16, 96 h
Procedure, shortened: (§3)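 Growth inhibition tested in MOLM-16 acute leukemia and SU-DHL-1 and SUP-M2 lymphoma cell lines.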

[7] = Antiproliferative activity against human SUP-M2 cells assessed as cell growth inhibition incubated for 4 days by CellTiter-Glo asssay; assay type: functional, cell-based, SUPM2; details: SUP-M2, 96 h; procedure, shortened: as §3
[8] = target: T3, Signal transducer and activator of transcription 2; test: Induction of STAT2 degradation in human SUP-M2 cells at 0.25 to 100 uM incubated for 14 hrs by Western blot analysis; assay type: cell-based; details: SUPM2, dose 0.25-100 µM; procedure, shortened: as §2
[9] = target: T2, Signal transducer and activator of transcription 6 (Homo sapiens); test: Induction of STAT6 degradation in human SUP-M2 cells at 0.25 to 100 uM incubated for 14 hrs by Western blot analysis; assay type: cell-based; details: SUPM2, dose 0.25-100 µM

SMILES	Activity [1]	Activity [2]	Activity [3]	Activity [4]	Activity [5]	IC50 [6]	IC50 [7]	Activity [8]	Activity [9]
NC(=O)CC[C@H](NC(=O)[C@@H]1CC[C@@H]2CCN(C(=O)CCCCCC#Cc3cccc4c3CN(C3CCC(=O)NC3=O)C4=O)C[C@H](NC(=O)c3cc4cc(C(=O)P(=O)(O)O)ccc4[nH]3)C(=O)N21)C(=O)NC(c1ccccc1)c1ccccc1 (stereo not given in full)	inactive	Active	inactive	inactive	inactive	170 nM	460 nM	inactive	inactive
NC(=O)CC[C@H](NC(=O)[C@@H]1CC[C@@H]2CCN(C(=O)CCCCCC#Cc3cccc4c3CN(C3CCC(=O)NC3=O)C4=O)C[C@H](NC(=O)c3cc4cc(C(F)(F)P(=O)(O)O)ccc4[nH]3)C(=O)N21)C(=O)NC(c1ccccc1)c1ccccc1 (stereo not given in full)	–	inactive	–	–	–	180 nM	530 nM	–	–
CC(=O)N1CC[C@H]2CC[C@@H](C(=O)N[C@@H](CCC(N)=O)C(=O)NC(c3ccccc3)c3ccccc3)N2C(=O)[C@@H](NC(=O)c2cc3cc(C(F)(F)P(=O)(O)O)ccc3[nH]2)C1	inactive	inactive	inactive	inactive	inactive	> 10000 nM	> 10000 nM	inactive	inactive
CC(=O)N1CC[C@H]2CC[C@@H](C(=O)N[C@@H](CCC(N)=O)C(=O)NC(c3ccccc3)c3ccccc3)N2C(=O)[C@@H](NC(=O)c2cc3cc(C(=O)P(=O)(O)O)ccc3[nH]2)C1	inactive	inactive	inactive	inactive	inactive	> 10000 nM	> 10000 nM	inactive	inactive
